Experimental findings from ChEMBL document CHEMBL3232750, “Synthesis, structure-activity relationships, and in vitro antibacterial and antifungal activity evaluations of novel pyrazole carboxylic and dicarboxylic acid derivatives” (2014) are described below.

The test system of one test is Escherichia coli. The test is described as follows: Antibacterial activity against Escherichia coli at 37 degC after 24 hrs by agar well diffusion assay. Format: functional, organism-based. The gist of the method: (§1)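 Compounds dissolved in DMSO at 2.5 mg/ml initial concentration, then serially diluted two-fold in DMSO. Nutrient Agar plates were swabbed with 10^8 CFU/mL bacteria and dried about 40 min at 35 °C. Solution was placed in 6 mm wells, then 2 h pre-incubation at 25 °C and 24 h at 37 °C. MIC is the lowest concentration giving a growth-inhibition zone around the well. Duplicate.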

Another test concerns Candida parapsilosis. Nature of the test: Antifungal activity against Candida parapsilosis at 25 degC after 48 hrs by agar well diffusion assay. In kind it is functional. The gist of the method: (§2)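 Yeast suspensions of 10^7 CFU/mL were swabbed onto Sabouraud Dextrose Agar and dried about 40 min at 35 °C. Compounds were dissolved in DMSO (2.5 mg/ml initial) and diluted two-fold in DMSO, then loaded into 6 mm wells. Plates: 2 h pre-incubation at 25 °C, then 48 h at 25 °C. MIC read as the lowest concentration inhibiting growth around the well, in duplicate. The C. albicans clinical isolate came from a hospitalized patient at Eskisehir Osmangazi University hospital; the standard strain came from a culture collection.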

Test [1] concerns Staphylococcus aureus. Nature of the test: Antibacterial activity against methicillin-resistant Staphylococcus aureus at 37 degC after 24 hrs by agar well diffusion assay. In kind it is functional. The gist of the method: (§3)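 Bacteria kept on Nutrient Agar slants at 4 °C and subcultured before use. Suspensions of 10^8 CFU/mL were swabbed onto Nutrient Agar and the plates dried 40 min at 35 °C. Compounds were dissolved in DMSO starting at 2.5 mg/ml, serially diluted two-fold, and loaded into 6 mm wells. Plates were pre-incubated 2 h at 25 °C, then 24 h at 37 °C. Inhibition zones were read and the MIC taken as the lowest inhibiting concentration. Duplicates were run.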

A further test relates to Nakaseomyces glabratus. Nature of the test: Antifungal activity against Candida glabrata at 25 degC after 48 hrs by agar well diffusion assay. In kind it is functional. The gist of the method: as §2
For test [2], the system named is Candida albicans. Nature of the test: Antifungal activity against Candida albicans at 25 degC after 48 hrs by agar well diffusion assay. Format: functional. The gist of the method: as §2
Test [3] concerns Staphylococcus aureus. Nature of the test: Antibacterial activity against Staphylococcus aureus at 37 degC after 24 hrs by agar well diffusion assay. In kind it is functional. The gist of the method:
as §1

Test [4] concerns Candida albicans. Nature of the test: Antifungal activity against Candida albicans ESOGU at 25 degC after 48 hrs by agar well diffusion assay. Format: functional. The gist of the method:
as §2

For a further test, the system named is Enterococcus. Nature of the test: Antibacterial activity against vancomycin-resistant Enterococcus species at 37 degC after 24 hrs by agar well diffusion assay. In kind it is functional, organism-based. The method in brief:
as §3

A further test has as its system Pseudomonas aeruginosa. The test is described as follows: Antibacterial activity against Pseudomonas aeruginosa at 37 degC after 24 hrs by agar well diffusion assay. Format: functional, organism-based. The gist of the method: as §1
The subject of a further test is Candida tropicalis. The test is described as follows: Antifungal activity against Candida tropicalis at 25 degC after 48 hrs by agar well diffusion assay. In kind it is functional. The method in brief:
as §2

Converted amounts (≈) assume the structure as drawn. The source made the active and inactive calls. The calls are words filed in the database; no cut-off is given here.

For the compound `CCOC(=O)c1c(C(=O)Nc2ccccc2F)nn(-c2cccc([N+](=O)[O-])c2)c1-c1ccccc1`, the outcome in the test on Escherichia coli, in the test on Candida parapsilosis, in the test on Staphylococcus aureus [1], in the test with Staphylococcus aureus [3], in the test with Enterococcus and with Pseudomonas aeruginosa was inactive. Further, the result with Candida tropicalis was inactive. Also, the MIC is 50 µg/mL (≈ 105 µM) against Nakaseomyces glabratus, 25 µg/mL (≈ 52.7 µM) against Candida albicans [2] and 50 µg/mL (≈ 105 µM) in the test with Candida albicans [4].
For the compound `O=C(Nc1ccc(C(F)(F)F)cc1)c1nn(-c2cccc([N+](=O)[O-])c2)c(-c2ccccc2)c1C(=O)Nc1ccc(C(F)(F)F)cc1`, the outcome in the test with Escherichia coli, with Candida parapsilosis, with Staphylococcus aureus [1], with Nakaseomyces glabratus, in the test with Staphylococcus aureus [3] and in the test on Candida albicans [4] was inactive. Also, the outcome in the test with Enterococcus, with Pseudomonas aeruginosa and in the test on Candida tropicalis was inactive. In addition, in the test with Candida albicans [2], it took 50 µg/mL (≈ 78.2 µM) to inhibit growth (MIC).
`Cc1ccc(NC(=O)c2nn(-c3cccc([N+](=O)[O-])c3)c(-c3ccccc3)c2C(=O)Nc2ccc(C)cc2)cc1`: the result in the test on Escherichia coli, with Candida parapsilosis, with Staphylococcus aureus [1], in the test on Nakaseomyces glabratus, in the test with Staphylococcus aureus [3] and with Candida albicans [4] was inactive. Moreover, the result in the test on Enterococcus, in the test with Pseudomonas aeruginosa and with Candida tropicalis was inactive. For the same compound, inhibition of growth against Candida albicans [2] (MIC) required 25 µg/mL (≈ 47 µM).
Take `O=C(Nc1ccc(F)cc1)c1nn(-c2cccc([N+](=O)[O-])c2)c(-c2ccccc2)c1C(=O)Nc1ccc(F)cc1`: the outcome in the test on Escherichia coli, in the test with Candida parapsilosis, in the test with Staphylococcus aureus [1], with Nakaseomyces glabratus, with Staphylococcus aureus [3] and in the test with Candida albicans [4] was inactive. For the same compound, the result in the test with Enterococcus, in the test on Pseudomonas aeruginosa and in the test on Candida tropicalis was inactive. In addition, inhibition of growth against Candida albicans [2] (MIC) required 25 µg/mL (≈ 46.3 µM).
With `CNC(=O)NC(=O)c1nn(-c2cccc([N+](=O)[O-])c2)c(-c2ccccc2)c1C(=O)NC(=O)NC`, the outcome with Escherichia coli, with Candida parapsilosis, in the test with Nakaseomyces glabratus, with Enterococcus, in the test with Pseudomonas aeruginosa and in the test on Candida tropicalis was inactive. Also, the MIC is 50 µg/mL (≈ 107 µM) against Staphylococcus aureus [1], 25 µg/mL (≈ 53.7 µM) with Candida albicans [2], 50 µg/mL (≈ 107 µM) against Staphylococcus aureus [3] and 25 µg/mL (≈ 53.7 µM) against Candida albicans [4].
As to `O=C(Nc1cccc([N+](=O)[O-])c1)c1nn(-c2cccc([N+](=O)[O-])c2)c(-c2ccccc2)c1C(=O)Nc1cccc([N+](=O)[O-])c1`, the outcome with Escherichia coli, in the test on Staphylococcus aureus [1], with Nakaseomyces glabratus, in the test on Staphylococcus aureus [3], with Enterococcus and in the test with Pseudomonas aeruginosa was inactive. Moreover, the result with Candida tropicalis was inactive. The values for the MIC in the test on Candida parapsilosis (Lodderomyces parapsilosis), against Candida albicans [2] and against Candida albicans [4] were 50 µg/mL (≈ 84.2 µM), 25 µg/mL (≈ 42.1 µM) and 25 µg/mL (≈ 42.1 µM), respectively.
Take `CCOC(=O)c1c(C(=O)Nc2cccc(F)c2)nn(-c2cccc([N+](=O)[O-])c2)c1-c1ccccc1`: the outcome with Escherichia coli, with Candida parapsilosis, with Staphylococcus aureus [1], in the test with Nakaseomyces glabratus, with Staphylococcus aureus [3] and in the test on Enterococcus was inactive. Further, the outcome in the test on Pseudomonas aeruginosa and in the test on Candida tropicalis was inactive. Besides, the minimum inhibitory concentration (MIC) came out at 25 µg/mL (≈ 52.7 µM) with Candida albicans [2] and 50 µg/mL (≈ 105 µM) in the test with Candida albicans [4].
Take `CCOC(=O)c1c(C(=O)Nc2ccc(C(F)(F)F)cc2)nn(-c2cccc([N+](=O)[O-])c2)c1-c1ccccc1`: the result with Escherichia coli, with Candida parapsilosis, in the test with Staphylococcus aureus [1], in the test on Nakaseomyces glabratus, in the test on Staphylococcus aureus [3] and in the test on Enterococcus was inactive. Also, the outcome in the test on Pseudomonas aeruginosa and with Candida tropicalis was inactive. Further, the MIC in the test with Candida albicans [2] and against Candida albicans [4] was 25 µg/mL (≈ 47.7 µM) in each case.
Regarding `O=C(Nc1ccccc1F)c1nn(-c2cccc([N+](=O)[O-])c2)c(-c2ccccc2)c1C(=O)Nc1ccccc1F`, the outcome in the test with Escherichia coli, with Candida parapsilosis, in the test on Staphylococcus aureus [1], in the test with Nakaseomyces glabratus, with Staphylococcus aureus [3] and in the test with Candida albicans [4] was inactive. Moreover, the outcome with Enterococcus, in the test on Pseudomonas aeruginosa and in the test on Candida tropicalis was inactive. The compound further showed an MIC against Candida albicans [2] of 25 µg/mL (≈ 46.3 µM).
Take `CCOC(=O)c1c(C(=O)Nc2ccccc2C(F)(F)F)nn(-c2cccc([N+](=O)[O-])c2)c1-c1ccccc1`: the result in the test with Escherichia coli, with Candida parapsilosis, with Staphylococcus aureus [1], with Nakaseomyces glabratus, with Staphylococcus aureus [3] and in the test with Enterococcus was inactive. In addition, the result in the test on Pseudomonas aeruginosa and in the test with Candida tropicalis was inactive. In addition, the MIC against Candida albicans [2] and against Candida albicans [4] was 50 µg/mL (≈ 95.3 µM) in each case.
As for `O=C(Nc1ccccc1C(F)(F)F)c1nn(-c2cccc([N+](=O)[O-])c2)c(-c2ccccc2)c1C(=O)Nc1ccccc1C(F)(F)F`, the outcome with Escherichia coli, in the test with Candida parapsilosis, in the test on Staphylococcus aureus [1], with Nakaseomyces glabratus, with Staphylococcus aureus [3] and in the test with Enterococcus was inactive. Besides, the result in the test on Pseudomonas aeruginosa and in the test with Candida tropicalis was inactive. The minimum inhibitory concentration (MIC) is 25 µg/mL (≈ 39.1 µM) in the test on Candida albicans [2] and 50 µg/mL (≈ 78.2 µM) in the test with Candida albicans [4].
For the compound `CCNC(=O)NC(=O)c1nn(-c2cccc([N+](=O)[O-])c2)c(-c2ccccc2)c1C(=O)NC(=O)NCC`, the outcome with Escherichia coli, with Candida parapsilosis, in the test on Staphylococcus aureus [1], in the test on Nakaseomyces glabratus, with Staphylococcus aureus [3] and in the test on Enterococcus was inactive. For the same compound, the result with Pseudomonas aeruginosa and in the test with Candida tropicalis was inactive. In addition, the minimal inhibitory concentration (MIC) in the test with Candida albicans [2] and in the test with Candida albicans [4] was 25 µg/mL (≈ 50.7 µM) throughout.
As for `O=C(O)c1cnn(-c2cccc([N+](=O)[O-])c2)c1-c1ccccc1`, the outcome in the test with Escherichia coli, in the test on Candida parapsilosis, in the test on Nakaseomyces glabratus, in the test with Candida albicans [4], with Enterococcus and in the test on Pseudomonas aeruginosa was inactive. For the same compound, in the test on Candida tropicalis, the outcome was inactive. In addition, the figures for the MIC against Staphylococcus aureus [1], against Candida albicans [2] and against Staphylococcus aureus [3] were 25 µg/mL (≈ 80.8 µM), 25 µg/mL (≈ 80.8 µM) and 50 µg/mL (≈ 162 µM), respectively.
